A short description of data set [1]: Solubility testing of saquinavir in oils, surfactants, and co-surfactants. Type of data set: physicochemical. The settings on record: 20 °C, 24 h. In short, it runs like this:
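Excess test compound added to each neat excipient and stirred magnetically. Content quantified by HPLC with UV detection at 240 nm (retention 3.8 min). Expressed as mg/g, mean ± standard deviation.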

The conditions of data set [2]: after oral administration to HIV-infected patients; cited from earlier work.

The text below walks through data of PMC7327769 (Asian Journal of Pharmaceutical Sciences, 2019).

For `CC(C)(C)NC(=O)[C@@H]1C[C@@H]2CCCC[C@@H]2CN1C[C@@H](O)[C@H](Cc1ccccc1)NC(=O)[C@H](CC(N)=O)NC(=O)c1ccc2ccccc2n1` [saquinavir, Saquinavir], the Solubility of saquinavir came out at 145 ± 12.6 mg/g in data set [1] (in Capryol 90 (oil)); 55 ± 5.0 mg/g in data set [1] (in Cremophor® EL (surfactant)); 57 ± 4.2 mg/g in data set [1] (in Labrafac® CM10 (oil)); 105 ± 5.0 mg/g in data set [1] (in Labrasol® (surfactant)); 40 ± 3.4 mg/g in data set [1] (in PEG 400 (co-surfactant)); 228 ± 19.5 mg/g in data set [1] (in Propylene glycol (co-surfactant)). Besides, the Solubility of saquinavir came to 158 ± 17.8 mg/g in data set [1] (in Transcutol® HP (co-surfactant)), 1.9 ± 0.4 mg/g in data set [1] (in Triglyceride (oil)), 37 ± 4.3 mg/g in data set [1] (in Tween® 80 (surfactant)) and 2.2 ± 0.3 mg/g in data set [1] (in Water (aqueous phase)). In data set [2], the “time of the highest saquinavir concentration in plasma” value was 2 to 4 h.
